Laboratory results as given in ChEMBL document CHEMBL4351015, “Design, synthesis and biological evaluation of 3-(imidazo[1,2-a]pyrazin-3-ylethynyl)-2-methylbenzamides as potent and selective pan-tropomyosin receptor kinase (TRK) inhibitors” (Eur J Med Chem, 2019).
One block for each compound: values may come before it.

Legend:
[1] = biological target: Tyrosine-protein kinase ABL1 (Homo sapiens, UniProt P00519); test: Inhibition of recombinant full length human His-tagged ABL1 expressed in baculovirus infected insect cells using tyr 02 as substrate incubated for 2 hr by Z'-Lyte assay
[2] = biological target: High affinity nerve growth factor receptor (Homo sapiens, UniProt P04629); test: Inhibition of recombinant human His-tagged TrkA catalytic domain (441 to 796 residues) expressed in baculovirus expression system using tyr 01 as substrate incubated for 1 hr by Z'-Lyte assay
[3] = biological target: T1, BDNF/NT-3 growth factors receptor (Homo sapiens, UniProt Q16620); test: Inhibition of recombinant human His-tagged TrkB catalytic domain (526 to 838 residues) expressed in baculovirus expression system using tyr 01 as substrate incubated for 1 hr by Z'-Lyte assay
Target sequence in this assay (Q16620 whole entry, the tested form may be a part): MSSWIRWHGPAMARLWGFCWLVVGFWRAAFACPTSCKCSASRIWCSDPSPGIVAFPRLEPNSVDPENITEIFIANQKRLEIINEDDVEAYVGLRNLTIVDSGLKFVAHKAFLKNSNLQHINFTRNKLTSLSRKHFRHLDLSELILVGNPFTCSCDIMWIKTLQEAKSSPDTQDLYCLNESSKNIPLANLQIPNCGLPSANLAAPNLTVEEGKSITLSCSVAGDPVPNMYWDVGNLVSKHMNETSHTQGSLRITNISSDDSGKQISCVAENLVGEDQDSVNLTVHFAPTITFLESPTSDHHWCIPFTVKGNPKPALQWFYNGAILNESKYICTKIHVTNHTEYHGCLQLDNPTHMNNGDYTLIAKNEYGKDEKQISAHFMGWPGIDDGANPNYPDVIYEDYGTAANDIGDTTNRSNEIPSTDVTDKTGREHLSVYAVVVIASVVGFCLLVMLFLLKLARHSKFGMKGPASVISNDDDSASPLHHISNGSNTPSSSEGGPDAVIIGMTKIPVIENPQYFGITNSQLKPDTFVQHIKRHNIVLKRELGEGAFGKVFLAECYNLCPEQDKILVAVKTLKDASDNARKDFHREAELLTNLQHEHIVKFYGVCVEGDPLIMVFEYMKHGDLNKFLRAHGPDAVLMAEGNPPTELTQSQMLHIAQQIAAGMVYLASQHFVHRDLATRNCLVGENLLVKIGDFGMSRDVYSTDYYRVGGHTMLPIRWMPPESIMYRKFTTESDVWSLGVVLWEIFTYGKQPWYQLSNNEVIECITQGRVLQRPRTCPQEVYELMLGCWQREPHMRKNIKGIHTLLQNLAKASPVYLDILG

[4] = Ratio of drug concentration in brain to blood of Sprague-Dawley rat at 25 mg/kg, po administered via gavage incubated for 8 hrs by LC/MS-MS analysis; type: ADME, organism-based; conditions: brain and blood, read-out: BBR
SH-SY5Y [5] = test: Antiproliferative activity against human SH-SY5Y cells transfected with TrkB (unknown origin) assessed as reduction in cell viability incubated for 72 hrs by CCK8 assay; type: functional, cell-based
In short: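 SH-SY5Y-TrkB cells (SH-SY5Y stably transfected with pRP-TrkB, kept under 0.5 µg/ml puromycin in 1:1 MEM/F-12 with 10% FBS) seeded at 1500-3000/well, left overnight. Compounds 0.000457–3 µM were then added with or without BDNF 10 ng/ml for 72 h. Read-out by CCK8. IC50 came from concentration-response curve fitting, reported as mean ± SD from at least three independent experiments.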

[6] = biological target: RAC-alpha serine/threonine-protein kinase (Homo sapiens, UniProt P31749); test: Effect on ATK phosphorylation in BDNF-induced human SH-SY5Y cells up to 2 uM preincubated for 6 hrs followed by BDNF addition and measured after 30 mins by Western blot analysis; type: cell-based; conditions: 0.5 h
[7] = Drug concentration in Sprague-Dawley rat brain at 25 mg/kg, po administered via gavage incubated for 0.5 hrs by LC/MS-MS analysis; type: ADME, organism-based; conditions: read-out: Ct
[8] = Plasma concentration in Sprague-Dawley rat at 25 mg/kg, po administered via gavage incubated for 0.5 hrs by LC/MS-MS analysis; type: ADME, organism-based
[9] = Ratio of drug concentration in brain to blood of Sprague-Dawley rat at 25 mg/kg, po administered via gavage incubated for 2 hrs by LC/MS-MS analysis; type: ADME, organism-based; conditions: brain and blood, read-out: BBR
[10] = biological target: NT-3 growth factor receptor (Homo sapiens, UniProt Q16288); test: Inhibition of recombinant human His-tagged TrkC cytoplasmic domain (510 to 825 residues) expressed in baculovirus using tyr 01 as substrate incubated for 1 hr by Z'-Lyte assay
[11] = Drug concentration in Sprague-Dawley rat brain at 25 mg/kg, po administered via gavage incubated for 2 hrs by LC/MS-MS analysis; type: ADME, organism-based; conditions: read-out: Ct
SH-SY5Y [12] = test: Inhibition of cell migration in human SH-SY5Y cells transfected with TrkB (unknown origin) assessed as reduction in BDNF-induced wound closure at 200 nM incubated for 24 hrs by bright field microscopy relative to control; type: functional
In short: (§1)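 SH-SY5Y-TrkB monolayers were grown to near confluence and scratched with a pipette tip, then washed with PBS. Cells were incubated 24 h in MEM/F-12 with 2% FBS, with or without BDNF 10 ng/mL and with compound. Three random fields were imaged by bright-field microscopy and % wound closure was measured. Run three times, each in triplicate.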

[13] = Plasma concentration in Sprague-Dawley rat at 25 mg/kg, po administered via gavage incubated for 2 hrs by LC/MS-MS analysis; type: ADME, organism-based
[14] = Effect on ERK phosphorylation in BDNF-induced human SH-SY5Y cells up to 2 uM preincubated for 6 hrs followed by BDNF addition and measured after 30 mins by Western blot analysis; type: cell-based; conditions: 0.5 h
SH-SY5Y [15] = test: Inhibition of BDNF-induced cell migration in human SH-SY5Y cells transfected with TrkB (unknown origin) at 200 nM incubated for 24 hrs by crystal violet staining microscopy based transwell assay relative to control; type: functional
In short: (§2)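 Transwell migration: 1.5 X 10⁶ SH-SY5Y-TrkB cells in FBS-free medium containing 0, 8, 40 or 200 nM compound went in the top chamber. The bottom chamber held complete medium with or without BDNF 10 ng/mL. After 24 h at 37 °C, cells were methanol-fixed and stained with 0.25% crystal violet, and non-migrated cells were removed. Cells were counted in six random fields at 200X; mean of three independent experiments.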

SH-SY5Y [16] = test: Inhibition of BDNF-induced cell migration in human SH-SY5Y cells transfected with TrkB (unknown origin) at 8 nM incubated for 24 hrs by crystal violet staining microscopy based transwell assay relative to control; type: functional; in short: as §2
SH-SY5Y [17] = test: Neurotoxicity in human SH-SY5Y cells assessed as reduction in cell viability incubated for 72 hrs by CCK8 assay; type: toxicity, cell-based
SH-SY5Y [18] = test: Inhibition of BDNF-induced cell invasion in human SH-SY5Y cells transfected with TrkB (unknown origin) at 200 nM incubated for 24 hrs by crystal violet staining microscopy-based matrigel assay relative to control; type: functional
In short: (§3)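 Invasion through Matrigel chambers: 1.5 X 10⁶ SH-SY5Y-TrkB cells in FBS-free medium with 0, 8, 40 or 200 nM compound were placed on top. Complete medium with or without BDNF 10 ng/mL went below. After 24 h at 37 °C, cells were fixed in methanol and stained with 0.25% crystal violet, and top-surface cells were removed. Six random fields were counted at 200X; mean of three independent experiments.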

SH-SY5Y [19] = test: Inhibition of BDNF-induced cell migration in human SH-SY5Y cells transfected with TrkB (unknown origin) incubated for 24 hrs by crystal violet staining microscopy based transwell assay; type: functional; in short: as §2
[20] = biological target: T1, BDNF/NT-3 growth factors receptor; test: Inhibition of BDNF-induced TrkB (unknown origin) activation transfected in human SH-SY5Y cells assessed as decrease in Akt phosphorylation at Thr308 residue incubated for 6 hrs followed by BDNF addition further incubated for 30 mins by Western blot analysis; type: cell-based
In short: (§4)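 SH-SY5Y-TrkB stable transfectants were pretreated with 0–2.0 µM compound for 6 h, then given BDNF 10 ng/mL or none for 30 min. Lysates were run on 8–12% SDS-PAGE, blotted to PVDF and blocked in 5% BSA. Primary antibodies were applied overnight at 4 °C, then HRP secondary, with ECL detection. Phospho and total TrkB, PLC-γ1, Akt (Ser473, Thr308) and Erk were probed, with GAPDH as control.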
Target sequence in this assay (Q16620 32-822 limits assumed): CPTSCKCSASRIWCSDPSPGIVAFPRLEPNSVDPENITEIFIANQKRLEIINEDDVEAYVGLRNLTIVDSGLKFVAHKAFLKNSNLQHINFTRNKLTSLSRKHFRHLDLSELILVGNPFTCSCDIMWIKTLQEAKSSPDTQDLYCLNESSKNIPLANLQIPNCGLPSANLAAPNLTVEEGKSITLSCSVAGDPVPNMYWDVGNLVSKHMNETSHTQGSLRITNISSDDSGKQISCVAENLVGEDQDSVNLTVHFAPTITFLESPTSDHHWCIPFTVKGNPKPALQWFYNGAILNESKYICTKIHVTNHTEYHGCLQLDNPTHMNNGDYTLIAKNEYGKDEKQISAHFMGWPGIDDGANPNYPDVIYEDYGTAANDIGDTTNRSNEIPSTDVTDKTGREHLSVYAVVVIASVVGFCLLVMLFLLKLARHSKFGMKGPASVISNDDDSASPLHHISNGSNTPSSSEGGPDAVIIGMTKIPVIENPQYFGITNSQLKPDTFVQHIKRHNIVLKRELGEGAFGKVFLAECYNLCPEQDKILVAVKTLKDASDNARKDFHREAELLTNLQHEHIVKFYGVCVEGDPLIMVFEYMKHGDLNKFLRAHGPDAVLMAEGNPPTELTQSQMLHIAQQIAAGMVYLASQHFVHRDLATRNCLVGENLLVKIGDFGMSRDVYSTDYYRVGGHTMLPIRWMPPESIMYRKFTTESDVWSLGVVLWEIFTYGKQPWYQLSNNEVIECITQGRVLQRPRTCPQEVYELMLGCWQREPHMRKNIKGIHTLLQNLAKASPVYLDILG

[21] = Plasma concentration in Sprague-Dawley rat at 25 mg/kg, po administered via gavage incubated for 8 hrs by LC/MS-MS analysis; type: ADME, organism-based
[22] = biological target: T1, BDNF/NT-3 growth factors receptor; test: Inhibition of TrkB (unknown origin) transfected in human SH-SY5Y cells assessed as decrease in BDNF-induced TrkB phosphorylation incubated for 6 hrs followed by BDNF addition further incubated for 30 mins by Western blot analysis; type: cell-based; in short: as §4
Target sequence in this assay (Q16620 32-822 limits assumed): as above

SH-SY5Y [23] = test: Inhibition of BDNF-induced cell invasion in human SH-SY5Y cells transfected with TrkB (unknown origin) incubated for 24 hrs by crystal violet staining microscopy-based matrigel assay; type: functional; in short: as §3
SH-SY5Y [24] = test: Inhibition of cell migration in human SH-SY5Y cells transfected with TrkB (unknown origin) assessed as reduction in BDNF-induced wound closure at 40 nM incubated for 24 hrs by bright field microscopy relative to control; type: functional; in short: as §1
SH-SY5Y [25] = test: Inhibition of BDNF-induced cell invasion in human SH-SY5Y cells transfected with TrkB (unknown origin) at 40 nM incubated for 24 hrs by crystal violet staining microscopy-based matrigel assay relative to control; type: functional; in short: as §3
[26] = Drug concentration in Sprague-Dawley rat brain at 25 mg/kg, po administered via gavage incubated for 8 hrs by LC/MS-MS analysis; type: ADME, organism-based; conditions: read-out: Ct
[27] = biological target: T1, BDNF/NT-3 growth factors receptor; test: Inhibition of BDNF-induced TrkB (unknown origin) activation transfected in human SH-SY5Y cells assessed as decrease in PLCgamma1 phosphorylation incubated for 6 hrs followed by BDNF addition further incubated for 30 mins by Western blot analysis; type: cell-based; in short: as §4
Target sequence in this assay (Q16620 32-822 limits assumed): as above

[28] = biological target: T1, BDNF/NT-3 growth factors receptor; test: Inhibition of TrkB (unknown origin) transfected in human SH-SY5Y cells assessed as decrease in BDNF-induced TrkB phosphorylation at >=16 nM incubated for 6 hrs followed by BDNF addition further incubated for 30 mins by Western blot analysis; type: cell-based; in short: as §4
Target sequence in this assay (Q16620 32-822 limits assumed): as above

SH-SY5Y [29] = test: Inhibition of BDNF-induced cell invasion in human SH-SY5Y cells transfected with TrkB (unknown origin) at 8 nM incubated for 24 hrs by crystal violet staining microscopy-based matrigel assay relative to control; type: functional; in short: as §3
SH-SY5Y [30] = test: Inhibition of cell migration in human SH-SY5Y cells transfected with TrkB (unknown origin) assessed as reduction in BDNF-induced wound closure at 8 nM incubated for 24 hrs by bright field microscopy relative to control; type: functional; in short: as §1
[31] = Ratio of drug concentration in brain to blood of Sprague-Dawley rat at 25 mg/kg, po administered via gavage incubated for 0.5 hrs by LC/MS-MS analysis; type: ADME, organism-based; conditions: brain and blood, read-out: BBR
[32] = biological target: T1, BDNF/NT-3 growth factors receptor; test: Inhibition of BDNF-induced TrkB (unknown origin) activation transfected in human SH-SY5Y cells assessed as decrease in Erk phosphorylation incubated for 6 hrs followed by BDNF addition further incubated for 30 mins by Western blot analysis; type: cell-based; in short: as §4
Target sequence in this assay (Q16620 32-822 limits assumed): as above

SH-SY5Y [33] = test: Inhibition of BDNF-induced cell migration in human SH-SY5Y cells transfected with TrkB (unknown origin) at 40 nM incubated for 24 hrs by crystal violet staining microscopy based transwell assay relative to control; type: functional; in short: as §2

Sequence of Tyrosine-protein kinase ABL1 (P00519 whole entry, the tested form may be a part): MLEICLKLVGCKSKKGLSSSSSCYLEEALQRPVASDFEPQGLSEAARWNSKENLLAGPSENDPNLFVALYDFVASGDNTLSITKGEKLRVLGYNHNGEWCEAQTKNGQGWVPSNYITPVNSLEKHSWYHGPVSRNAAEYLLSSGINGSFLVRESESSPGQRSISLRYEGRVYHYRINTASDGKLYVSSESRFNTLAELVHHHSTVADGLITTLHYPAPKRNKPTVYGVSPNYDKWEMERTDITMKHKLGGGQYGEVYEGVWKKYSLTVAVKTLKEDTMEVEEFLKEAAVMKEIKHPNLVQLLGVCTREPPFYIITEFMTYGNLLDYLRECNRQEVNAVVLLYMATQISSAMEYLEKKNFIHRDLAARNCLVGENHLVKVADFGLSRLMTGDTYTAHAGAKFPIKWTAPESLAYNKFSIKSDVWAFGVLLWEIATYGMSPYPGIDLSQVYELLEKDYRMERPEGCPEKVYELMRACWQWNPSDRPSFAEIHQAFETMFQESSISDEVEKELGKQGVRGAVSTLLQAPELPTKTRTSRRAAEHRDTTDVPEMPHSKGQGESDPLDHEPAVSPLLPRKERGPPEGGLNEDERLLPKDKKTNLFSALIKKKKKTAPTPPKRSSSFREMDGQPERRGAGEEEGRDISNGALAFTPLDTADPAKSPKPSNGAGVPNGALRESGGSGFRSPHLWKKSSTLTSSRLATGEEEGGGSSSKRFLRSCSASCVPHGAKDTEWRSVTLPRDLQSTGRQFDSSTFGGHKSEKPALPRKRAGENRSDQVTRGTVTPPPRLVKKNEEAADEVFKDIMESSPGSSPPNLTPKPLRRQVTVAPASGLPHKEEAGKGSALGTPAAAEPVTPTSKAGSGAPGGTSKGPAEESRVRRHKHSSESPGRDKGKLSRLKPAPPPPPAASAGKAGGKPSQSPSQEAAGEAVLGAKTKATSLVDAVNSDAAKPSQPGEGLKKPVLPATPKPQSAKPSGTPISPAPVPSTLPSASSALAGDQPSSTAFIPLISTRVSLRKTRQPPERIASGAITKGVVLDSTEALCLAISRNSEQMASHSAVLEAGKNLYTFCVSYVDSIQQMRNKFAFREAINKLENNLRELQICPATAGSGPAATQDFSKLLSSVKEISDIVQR
Sequence of High affinity nerve growth factor receptor (P04629 whole entry, the tested form may be a part): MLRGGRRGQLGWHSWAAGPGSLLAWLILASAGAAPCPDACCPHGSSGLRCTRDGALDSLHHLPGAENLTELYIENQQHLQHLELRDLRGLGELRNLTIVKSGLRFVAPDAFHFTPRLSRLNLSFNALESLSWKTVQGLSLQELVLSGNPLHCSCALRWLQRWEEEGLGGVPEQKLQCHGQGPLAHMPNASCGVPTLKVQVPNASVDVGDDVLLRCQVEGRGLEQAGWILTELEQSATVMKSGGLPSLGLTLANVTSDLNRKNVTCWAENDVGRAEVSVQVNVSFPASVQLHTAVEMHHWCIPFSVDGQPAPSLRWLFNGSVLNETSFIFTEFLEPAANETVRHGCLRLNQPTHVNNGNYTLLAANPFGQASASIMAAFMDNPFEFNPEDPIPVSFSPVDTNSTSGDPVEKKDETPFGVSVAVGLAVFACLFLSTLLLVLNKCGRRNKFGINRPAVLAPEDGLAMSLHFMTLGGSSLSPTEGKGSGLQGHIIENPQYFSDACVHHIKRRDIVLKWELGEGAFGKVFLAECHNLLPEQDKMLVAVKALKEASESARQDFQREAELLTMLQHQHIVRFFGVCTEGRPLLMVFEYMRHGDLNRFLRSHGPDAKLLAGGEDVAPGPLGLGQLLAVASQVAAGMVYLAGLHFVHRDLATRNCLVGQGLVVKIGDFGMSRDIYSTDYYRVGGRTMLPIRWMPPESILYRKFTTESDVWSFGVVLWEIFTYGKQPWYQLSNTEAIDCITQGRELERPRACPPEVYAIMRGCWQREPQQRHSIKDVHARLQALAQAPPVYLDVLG
Sequence of NT-3 growth factor receptor (Q16288 whole entry, the tested form may be a part): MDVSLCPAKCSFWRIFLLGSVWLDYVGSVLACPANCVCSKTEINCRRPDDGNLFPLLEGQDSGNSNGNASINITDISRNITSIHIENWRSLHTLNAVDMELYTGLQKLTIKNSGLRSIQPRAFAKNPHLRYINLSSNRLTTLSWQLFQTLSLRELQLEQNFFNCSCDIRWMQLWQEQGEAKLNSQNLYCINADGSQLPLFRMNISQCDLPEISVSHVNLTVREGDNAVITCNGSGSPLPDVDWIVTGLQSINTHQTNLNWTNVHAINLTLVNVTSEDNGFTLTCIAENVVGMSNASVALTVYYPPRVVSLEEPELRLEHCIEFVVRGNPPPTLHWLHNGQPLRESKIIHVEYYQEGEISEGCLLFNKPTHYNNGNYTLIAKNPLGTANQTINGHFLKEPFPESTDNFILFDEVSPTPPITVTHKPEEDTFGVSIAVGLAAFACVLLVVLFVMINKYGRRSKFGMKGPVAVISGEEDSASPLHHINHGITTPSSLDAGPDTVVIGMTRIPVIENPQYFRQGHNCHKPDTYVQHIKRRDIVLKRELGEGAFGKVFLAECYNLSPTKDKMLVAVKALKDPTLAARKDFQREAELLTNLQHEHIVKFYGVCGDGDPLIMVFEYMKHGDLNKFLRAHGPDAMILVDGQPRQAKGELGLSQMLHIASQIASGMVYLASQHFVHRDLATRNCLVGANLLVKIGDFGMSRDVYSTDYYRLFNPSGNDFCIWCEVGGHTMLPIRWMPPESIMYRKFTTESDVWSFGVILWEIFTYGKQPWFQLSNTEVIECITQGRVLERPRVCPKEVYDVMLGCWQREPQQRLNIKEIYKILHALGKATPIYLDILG
Sequence of RAC-alpha serine/threonine-protein kinase (P31749 whole entry): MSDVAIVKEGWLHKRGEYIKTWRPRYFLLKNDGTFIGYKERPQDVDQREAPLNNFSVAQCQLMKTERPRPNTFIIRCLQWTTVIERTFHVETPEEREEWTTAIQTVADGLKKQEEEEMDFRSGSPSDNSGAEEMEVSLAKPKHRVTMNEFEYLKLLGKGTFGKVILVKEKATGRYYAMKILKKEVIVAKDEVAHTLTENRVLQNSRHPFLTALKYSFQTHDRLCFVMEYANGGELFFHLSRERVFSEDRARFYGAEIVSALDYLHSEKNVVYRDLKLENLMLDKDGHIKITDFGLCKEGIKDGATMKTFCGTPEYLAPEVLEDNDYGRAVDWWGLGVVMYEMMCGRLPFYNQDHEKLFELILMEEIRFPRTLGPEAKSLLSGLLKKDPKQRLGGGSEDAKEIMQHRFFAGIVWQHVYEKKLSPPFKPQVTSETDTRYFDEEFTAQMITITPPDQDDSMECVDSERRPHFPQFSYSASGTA

Structure (SMILES): CN1CCN(Cc2cc(NC(=O)c3cccc(C#Cc4cnc5cnccn45)c3Cl)cc(C(F)(F)F)c2)CC1
IC50 [1]: > 1 µM
IC50 [2]: 0.227 µM
IC50 [3]: 0.254 µM

Structure (SMILES): Cc1ccc(C#Cc2cnc3cnccn23)cc1C(=O)Nc1cc(CN2CCN(C)CC2)cc(C(F)(F)F)c1
IC50 [1]: > 1 µM
IC50 [2]: > 1 µM
IC50 [3]: > 1 µM

Structure (SMILES): Cc1c(C#Cc2cnc3cnc(-c4ccc(N)cc4)cn23)cccc1C(=O)Nc1cc(CN2CCN(C)CC2)cc(C(C)C)c1
Kp at 8 h [4]: 8.3
IC50 (SH-SY5Y [5]): 0.058 µM
Activity [6]: Not Active
concentration at 0.5 h [7]: 0.078 ng/mL
IC50 [1]: > 1 µM
concentration at 0.5 h [8]: 7.33 ng/mL
Kp at 2 h [9]: 6
IC50 [10]: 0.00295 µM
IC50 [2]: 0.00265 µM
concentration at 2 h [11]: 0.355 ng/mL
inhibition at 0.2 µM (SH-SY5Y [12]): 77.5%
concentration at 2 h [13]: 33.2 ng/mL
Activity [14]: Not Active
inhibition at 0.2 µM (SH-SY5Y [15]): 82%
inhibition at 0.008 µM (SH-SY5Y [16]): 22.7%
Activity (SH-SY5Y [17]): Non-Toxic
inhibition at 0.2 µM (SH-SY5Y [18]): 85.5%
inhibition (SH-SY5Y [19]): Dose-dependent effect
inhibition [20]: Dose-dependent effect
concentration at 8 h [21]: 6.52 ng/mL
inhibition [22]: Dose-dependent effect
inhibition (SH-SY5Y [23]): Dose-dependent effect
IC50 [3]: 0.0105 µM
inhibition at 0.04 µM (SH-SY5Y [24]): 76.6%
inhibition at 0.04 µM (SH-SY5Y [25]): 61.9%
concentration at 8 h [26]: 0.09 ng/mL
inhibition [27]: Dose-dependent effect
inhibition [28]: 100%
inhibition at 0.008 µM (SH-SY5Y [29]): 9.1%
inhibition at 0.008 µM (SH-SY5Y [30]): 50.1%
Kp at 0.5 h [31]: 6.4
inhibition [32]: Dose-dependent effect
inhibition at 0.04 µM (SH-SY5Y [33]): 53.3%

Structure (SMILES): CC(C)c1c(C#Cc2cnc3cnccn23)cccc1C(=O)Nc1cc(CN2CCN(C)CC2)cc(C(F)(F)F)c1
IC50 [1]: > 1 µM
IC50 [10]: > 1 µM
IC50 [2]: > 1 µM
IC50 [3]: > 1 µM

Structure (SMILES): CCc1c(C#Cc2cnc3cnccn23)cccc1C(=O)Nc1cc(CN2CCN(C)CC2)cc(C(F)(F)F)c1
IC50 [1]: > 1 µM
IC50 [2]: 0.186 µM
IC50 [3]: 0.315 µM

The next lines start with the values.

IC50 [1]: > 1 µM
IC50 [2]: 0.00356 µM
IC50 [3]: 0.0093 µM
Structure (SMILES): CCc1cc(CN2CCN(C)CC2)cc(NC(=O)c2cccc(C#Cc3cnc4cnc(-c5ccc(N)cc5)cn34)c2C)c1

IC50 [1]: > 1 µM
IC50 [2]: 0.00734 µM
IC50 [3]: 0.0242 µM
Structure (SMILES): Cc1c(C#Cc2cnc3cnc(-c4ccc(N)cc4)cn23)cccc1C(=O)Nc1cc(CN2CCN(C)CC2)cc(-c2ccccc2)c1

IC50 [1]: > 1 µM
IC50 [2]: 0.0064 µM
IC50 [3]: 0.0156 µM
Structure (SMILES): Cc1c(C#Cc2cnc3cnc(-c4ccc(N)cc4)cn23)cccc1C(=O)Nc1cc(CN2CCN(C)CC2)cc(C(C)(C)C)c1

IC50 [1]: > 1 µM
IC50 [2]: 0.00775 µM
IC50 [3]: 0.0131 µM
Structure (SMILES): Cc1c(C#Cc2cnc3cnc(-c4ccc(N)cc4)cn23)cccc1C(=O)Nc1cc(CN2CCN(C)CC2)cc(C(F)(F)F)c1

IC50 [1]: > 1 µM
IC50 [2]: 0.0292 µM
IC50 [3]: 0.0227 µM
Structure (SMILES): Cc1c(C#Cc2cnc3cnc(-c4ccccc4)cn23)cccc1C(=O)Nc1cc(CN2CCN(C)CC2)cc(C(F)(F)F)c1
